The subject of test [1] is MCF7. The test can be described thus: Antiproliferative activity against human MCF7 cells after 48 hrs by MTT assay. Conditions: MCF7, 48 h. The test is classed as functional, cell-based. Summed up: (§1)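 Cells grown to log phase in RPMI 1640 with 10% FBS, diluted to 2 × 10⁴ cells/mL in complete medium and seeded into 96-well plates. Plates held 24 h at 37 °C, 5% CO₂ before compound exposure. After a 4 h incubation, absorbance read at 570 nm on a microplate reader. Three replicate wells per concentration; each assay run at least three times; IC₅₀ reported.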
For orientation: Tetrazolium assays rely on reduction of a dye to a coloured formazan, in cell work by metabolically active cells.

Test [2] deals with B16-F10. The test can be described thus: Antiproliferative activity against mouse B16F10 cells after 48 hrs by MTT assay. The class given is functional, cell-based. Conditions: B16-F10, 48 h. Summed up: as §1
The target in test [3] is Cyclin-dependent kinase 2/cyclin E1 (Homo sapiens, UniProt P24941). The test can be described thus: Inhibition of CDK2/cyclin E. The class given is protein-complex assay.

Each structure is given as a SMILES string.

As a reminder, the IC50 is the midpoint of a concentration-inhibition curve. Low values mean inhibition by little substance, high ones a need for much substance.

On to `COc1ccc(-c2nn(-c3ccccc3)cc2CNc2ccc(F)cc2)cc1`, for which the half-inhibitory concentration (IC50) in test [1] is 5.98 µM; in test [2], 6.58 µM; in test [3], 4.02 µM.

Turning to `Clc1ccc(NCc2cn(-c3ccccc3)nc2-c2ccc(Cl)cc2)cc1`, the IC50 in test [1] came out at 2.28 µM; in test [2], 2.45 µM; in test [3] it was 1.18 µM.

Turning to `Cc1ccc(-c2nn(-c3ccccc3)cc2CNc2ccc(F)cc2)cc1`, the IC50 came to 5.88 µM in test [1], 5.67 µM in test [2] and 3.6 µM in test [3].

With `COc1ccc(-c2nn(-c3ccccc3)cc2CNc2ccc(C)cc2)cc1`, the results for the half-inhibitory concentration (IC50) in test [1], in test [2] and in test [3] were 8.16 µM, 8.38 µM and 5.06 µM, respectively.

For the molecule `Fc1ccc(NCc2cn(-c3ccccc3)nc2-c2ccc(Br)cc2)cc1`, the results for the IC50 in test [1], in test [2] and in test [3] were 3.96 µM, 4.18 µM and 2.36 µM, respectively.

`Cc1ccc(NCc2cn(-c3ccccc3)nc2-c2ccc(Br)cc2)cc1`: the 50% inhibitory concentration (IC50) in test [1] was 5.38 µM; in test [2] it was 5.98 µM; in test [3], 3.02 µM.

Consider `Cc1ccc(NCc2cn(-c3ccccc3)nc2-c2ccc(C)cc2)cc1`, for which the half-maximal inhibitory concentration (IC50) stood at 7.26 µM in test [1], 7.38 µM in test [2] and 4.55 µM in test [3].

For the molecule `Clc1ccc(-c2nn(-c3ccccc3)cc2CNc2ccc(Br)cc2)cc1`, the results for the IC50 in test [1], in test [2] and in test [3] were 2.62 µM, 3.01 µM and 1.85 µM, respectively.

With `Cc1ccc(-c2nn(-c3ccccc3)cc2CNc2ccc(Cl)cc2)cc1`, the half-maximal inhibitory concentration (IC50) in test [1] came to 6.02 µM; in test [2] it was 6.01 µM; in test [3], 3.89 µM.

As for `COc1ccc(-c2nn(-c3ccccc3)cc2CNc2ccc(Cl)cc2)cc1`, the IC50 came out at 6.25 µM in test [1], 7.18 µM in test [2] and 4.28 µM in test [3].

Take `Cc1ccc(-c2nn(-c3ccccc3)cc2CNc2ccc(Br)cc2)cc1`: the IC50 in test [1] turned out to be 6.89 µM; in test [2], 6.76 µM; in test [3] it was 4.15 µM.

Turning to `Clc1ccc(NCc2cn(-c3ccccc3)nc2-c2ccc(Br)cc2)cc1`, the IC50 is 4.15 µM in test [1], 4.29 µM in test [2] and 2.56 µM in test [3].

Turning to `Brc1ccc(NCc2cn(-c3ccccc3)nc2-c2ccc(Br)cc2)cc1`, the IC50 was 5 µM in test [1], 5.27 µM in test [2] and 2.78 µM in test [3].

`COc1ccc(-c2nn(-c3ccccc3)cc2CNc2ccc(Br)cc2)cc1`: the figures for the IC50 in test [1], in test [2] and in test [3] were 7.02 µM, 8.06 µM and 4.96 µM, respectively.

Regarding `Cn1cnc2c(NCc3ccccc3)nc(NCCO)nc21` [OLOMOUCINE], the IC50 was 130 µM in test [1] and 105 µM in test [2].

With `Cc1ccc(NCc2cn(-c3ccccc3)nc2-c2ccc(Cl)cc2)cc1`, the 50% inhibitory concentration (IC50) in test [1] was 3.11 µM; in test [2], 3.48 µM; in test [3], 2.08 µM.

Turning to `Fc1ccc(NCc2cn(-c3ccccc3)nc2-c2ccc(Cl)cc2)cc1`, the half-inhibitory concentration (IC50) came to 1.88 µM in test [1], 2.12 µM in test [2] and 0.98 µM in test [3].

The values are drawn from ChEMBL document CHEMBL2057204, “Synthesis, biological evaluation, and molecular docking studies of N-((1,3-diphenyl-1H-pyrazol-4-yl)methyl)aniline derivatives as novel anticancer agents” (Bioorg Med Chem, 2012).
